Laboratory results as given in article PMC5003678 (European journal of medicinal chemistry, 2016).
pIC50: −log10 of the molar value.

Columns and labels:
[1] = test system: HL-60 (human promyelocytic leukemia cells); settings: read-out: Cytotoxic activity IC50 (95% CI) HL-60; 72 h exposure; ref [41]; cited from earlier work
[2] = test system: SF295 (human glioblastoma cells); settings: read-out: Cytotoxic activity IC50 (95% CI) SF295; 72 h exposure; ref [41]; cited from earlier work
[3] = test system: six cancer cell lines (HL-60, HCT-116, PC3, SF295, MDA-MB-435, OVCAR-8); assay: MTT cytotoxicity assay, cancer cell lines overall; type: cell-based, human; settings: classified by IC50
PC3 cells = assay: Annexin V/PI detection of phosphatidylserine externalization; type: cell-based, human; settings: 5 μM, 6 h; for phosphatidylserine externalization, pre-treated with NAC: 5 mM NAC pre-exposure (24 h); for phosphatidylserine externalization, co-treated with dicoumarol: dicoumarol 50 μM
Procedure, shortened: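 PC3 cells were grown in RPMI 1640 with 10% FBS, 2 mM L-glutamine and penicillin/streptomycin at 37 °C and 5% CO2. They were exposed to 5 μM test compound for 6 h, either after a 24 h pre-exposure to 5 mM N-acetylcysteine or with 50 μM dicoumarol co-treatment. Cells were stained with FITC-Annexin V plus PI and read by flow cytometry, with early apoptosis as FITC only and late as FITC+PI. 10,000 events were counted per experiment, debris excluded, n = 3.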

[4] = test system: A549 cells (human non-small cell lung adenocarcinoma); assay: DNA survival assay, NQO1-dependency with or without dicoumarol; type: cell-based; settings: two hours exposure
intracellular ROS = assay: Generation of intracellular ROS; type: cell-based

Structure (SMILES): CC1(C)OC2=C(C(=O)C(=O)c3ccccc32)C(N=[N+]=[N-])[C@@H]1Br (stereo partly drawn) [Compound 9]
- pIC50 [1]: 5.84
- pIC50 [2]: 5.71

Structure (SMILES): O=C1C(=O)c2ccccc2C2=C1CC(Cn1cc(C[Se]c3ccccc3)nn1)O2 (stereo not drawn) [Compound 26, 2-((4-((phenylselanyl)methyl)-1H-1,2,3-triazol-1-yl)methyl)-2,3-dihydronaphtho[1,2-b]furan-4,5-dione]
- activity classification against cancer cell lines [3]: highly active (highly active (IC50 < 2 μM))

Structure (SMILES): CC1(C)OC2=C(C(=O)C(=O)c3ccccc32)C1n1cc(C[Se]c2ccccc2)nn1 (stereo not drawn) [Compound 22, 2,2-dimethyl-3-(4-((phenylselanyl)methyl)-1H-1,2,3-triazol-1-yl)-2,3-dihydronaphtho[1,2-b]furan-4,5-dione]
- phosphatidylserine externalization (PC3 cells): significant increase
- phosphatidylserine externalization, pre-treated with NAC (PC3 cells): not observed
- phosphatidylserine externalization, co-treated with dicoumarol (PC3 cells): not observed
- NQO1 Specific [4]: NQO1-dependent

Structure (SMILES): C#Cc1cccc(NC2CC(C)(C)OC3=C2C(=O)c2ccccc2C3=O)c1 (stereo not drawn) [Compound 4, 4-((3-ethynylphenyl)amino)-2,2-dimethyl-3,4-dihydro-2H-benzo[g]chromene-5,10-dione]
- activity classification against cancer cell lines [3]: non-active

Structure (SMILES): CC1(C)OC2=C(C(=O)C(=O)c3ccccc32)C1Nc1cccc(-c2cn(C[Se]c3ccccc3)nn2)c1 (stereo not drawn) [Compound 21, 2,2-dimethyl-3-((3-(1-((phenylselanyl)methyl)-1H-1,2,3-triazol-4-yl)phenyl)amino)-2,3-dihydronaphtho[1,2-b]furan-4,5-dione]
- generation of intracellular ROS, pre-exposed with NAC (intracellular ROS; cultures pre-exposed with NAC): not able to generate ROS
- generation of intracellular ROS (intracellular ROS; short exposure (1 h)): led to the generation of intracellular ROS
- phosphatidylserine externalization (PC3 cells): significant increase
- phosphatidylserine externalization, pre-treated with NAC (PC3 cells): not observed
- phosphatidylserine externalization, co-treated with dicoumarol (PC3 cells): not observed
- activity classification against cancer cell lines [3]: highly active (highly active (IC50 < 2 μM))
- NQO1 Specific [4]: NQO1-dependent
